pIC50: −log10 of the molar value. In brackets after ≈: the same amount, converted by molar mass.

Among the data in ChEMBL document CHEMBL1154249, “Semisynthesis and biological evaluation of abietane-type diterpenes. Revision of the structure of rosmaquinone” (J Nat Prod, 2009) are MIC and IC50 values, retold here.

For one test, the system named is Staphylococcus aureus. Description: Antibacterial activity against Staphylococcus aureus ATCC 6538 after 24 hrs by broth dilution assay. To be noted: Staphylococcus aureus, ATCC 6538, 24 h; read-out: MIC. It counts as functional. On the technique in general: In broth dilution the organism is exposed to a series of concentrations in liquid medium.
Test [1] deals with Staphylococcus epidermidis. The test is described as follows: Antibacterial activity against Staphylococcus epidermidis ATCC 14990 after 24 hrs by broth dilution assay. The class given is functional. The settings on record: Staphylococcus epidermidis, ATCC 14990, 24 h; read-out: MIC. In outline: (§1)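 Microdilution in nutrient broth at 37 °C, about (1-5) × 10^5 cfu/mL inoculum, compounds in DMSO (≤1% v/v, matched DMSO controls), in triplicate. Growth followed by OD550. Wells without visible growth after 24 h on a rotary shaker were subcultured in duplicate onto nutrient agar and colonies counted after overnight incubation. MIC is the lowest concentration inhibiting growth at 24 h.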

Another test has as its system Bacillus subtilis. The test is described as follows: Antibacterial activity against Bacillus subtilis ATCC 6051 after 24 hrs by broth dilution assay. The class given is functional. To be noted: Bacillus subtilis, ATCC 6051, 24 h; read-out: MIC.
Another test relates to Bacillus cereus. Description: Antibacterial activity against Bacillus cereus ATCC 21772 after 24 hrs by broth dilution assay. The class given is functional. The settings on record: Bacillus cereus, ATCC 21772, 24 h.
The test system of the next test is Candida albicans. Description: Antibacterial activity against Candida albicans CECT 170 after 24 hrs by broth dilution assay. It counts as functional. The settings on record: CECT 1039, 24 h, in the assay text read “CECT 1039” for “CECT 170”. The procedure, abridged:
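Yeast grown in Sabouraud liquid medium at 37 °C. Microdilution in triplicate, about (1-5) × 10^5 cfu/mL, DMSO ≤1% v/v with matched controls. OD550 followed. Clear wells at 24 h were plated in duplicate on Sabouraud agar and counted after overnight incubation. MIC is the lowest concentration inhibiting growth.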

For a further test, the system named is Enterococcus faecalis. Description: Antibacterial activity against Enterococcus faecalis ATCC 29212 after 24 hrs by broth dilution assay. It counts as functional. The settings on record: ATCC 29212, 24 h. In outline:
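Microdilution in brain heart infusion broth, shaken at 37 °C, about (1-5) × 10^5 cfu/mL start, DMSO ≤1% v/v with matched controls, in triplicate. OD550 read. Clear wells at 24 h were subcultured in duplicate onto brain heart infusion agar and counted after overnight incubation. MIC is the lowest concentration giving growth inhibition.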

The subject of test [2] is Mycolicibacterium smegmatis. Description: Antibacterial activity against Mycobacterium smegmatis ATCC 19420 after 48 hrs by broth dilution assay. It counts as functional. To be noted: ATCC 19420, 48 h. The procedure, abridged: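 Brain heart infusion broth with 0.06% Tween 80, 37 °C on a rotary shaker, inoculum about (1-5) × 10^5 cfu/mL, DMSO ≤1% v/v with matched controls, in triplicate. OD550 monitored.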

The subject of another test is Escherichia coli. The test is described as follows: Antibacterial activity against Escherichia coli ATCC 9637 after 24 hrs by broth dilution assay. It counts as functional. The settings on record: ATCC 9637, 24 h. The procedure, abridged: as §1
The subject of a further test is Proteus mirabilis. Description: Antibacterial activity against Proteus mirabilis CECT 170 after 24 hrs by broth dilution assay. It counts as functional. The settings on record: CECT 170, 24 h. In outline: as §1
The subject of a further test is Pseudomonas aeruginosa. Description: Antibacterial activity against Pseudomonas aeruginosa AK958 after 24 hrs by broth dilution assay. It counts as functional. To be noted: AK958, 24 h. The procedure, abridged:
as §1

The subject of another test is Salmonella. The test is described as follows: Antibacterial activity against Salmonella CECT 4569 after 24 hrs by broth dilution assay. The class given is functional. The settings on record: CECT 4569, 24 h. The procedure, abridged: as §1
In test [3] the test system is HeLa. Description: Cytotoxicity against human HeLa cells at lag phase of growth after 48 hrs by MTT assay. The class given is functional, cell-based. The settings on record: Homo sapiens, HeLa, 48 h; read-out: IC50. The procedure, abridged: (§2)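 Monolayers grown in DMEM with 5% fetal calf serum and penicillin-streptomycin at 37 °C, 5% CO2. 2×10^4 cells/well in lag or log phase were exposed for 48 h to a concentration series of compounds predissolved in DMSO. MTT formazan was dissolved in DMSO and read at 550 nm. IC50 taken from the curve; three independent experiments.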

For test [4], the system named is HeLa. The test is described as follows: Cytotoxicity against human HeLa cells at exponential phase of growth after 48 hrs by MTT assay. The class given is functional, cell-based. To be noted: Homo sapiens, HeLa, 48 h; read-out: IC50. The procedure, abridged: as §2
In test [5] the test system is HEp-2. Description: Cytotoxicity against human Hep2 cells at lag phase of growth after 48 hrs by MTT assay. The class given is functional, cell-based. The settings on record: Homo sapiens, HEp-2, 48 h; read-out: IC50. The procedure, abridged:
as §2
(In general: Formazan colour is commonly taken as a measure of viable cells.)

The test system of test [6] is HEp-2. Description: Cytotoxicity against human Hep2 cells at exponential phase of growth after 48 hrs by MTT assay. The class given is functional, cell-based. To be noted: Homo sapiens, HEp-2, 48 h; read-out: IC50. In outline: as §2
Test [7] has as its system A549. Description: Cytotoxicity against human A549 cells at lag phase of growth after 48 hrs by MTT assay. The class given is functional, cell-based. The settings on record: Homo sapiens, A549, 48 h; read-out: IC50. In outline: as §2
Test [8] concerns A549. Description: Cytotoxicity against human A549 cells at exponential phase of growth after 48 hrs by MTT assay. It counts as functional, cell-based. The settings on record: Homo sapiens, A549, 48 h; read-out: IC50. In outline: as §2
For test [9], the system named is MCF7. Description: Cytotoxicity against human MCF7 cells at lag phase of growth after 48 hrs by MTT assay. It counts as functional, cell-based. The settings on record: Homo sapiens, MCF7, 48 h; read-out: IC50. The procedure, abridged:
as §2

Test [10] relates to MCF7. The test is described as follows: Cytotoxicity against human […] cells at exponential phase of growth after 48 hrs by MTT assay. To be noted: Homo sapiens, MCF7, 48 h; read-out: IC50. It counts as functional, cell-based. In outline: as §2
For test [11], the system named is Vero. The test is described as follows: Cytotoxicity against african green monkey Vero cells at lag phase of growth after 48 hrs by MTT assay. It counts as cell-based, Chlorocebus sabaeus. The settings on record: Chlorocebus sabaeus, Vero, 48 h; read-out: IC50. The procedure, abridged:
as §2

For test [12], the system named is Vero. Description: Cytotoxicity against african green monkey Vero cells at exponential phase of growth after 48 hrs by MTT assay. It counts as cell-based, Chlorocebus sabaeus. The settings on record: Chlorocebus sabaeus, Vero, 48 h; read-out: IC50. The procedure, abridged: as §2

The MIC is the least concentration at which growth counts as inhibited. In general, pIC50 refers to −log10 of the IC50, conventionally taken in molar units. For `CC(C)C1=CC2=C[C@H]3OC(=O)[C@@]4(CCCC(C)(C)[C@H]34)C2=C(O)C1=O` [SAGEQUINONE METHIDE A], the MIC with Staphylococcus aureus is 20 µg/mL (≈ 60.9 µM); in test [1], 40 µg/mL (≈ 122 µM); in the test on Bacillus subtilis it was 10 µg/mL (≈ 30.4 µM); against Bacillus cereus it was 10 µg/mL (≈ 30.4 µM); in the test with Candida albicans it was greater than 40 µg/mL; against Enterococcus faecalis it was greater than 40 µg/mL. Also, the MIC (in [2]; in the test on Escherichia coli; against Proteus mirabilis; in the test on Pseudomonas aeruginosa; against Salmonella) was greater than 40 µg/mL throughout. For the same compound, the pIC50 with HeLa [3] was 4.85; in the test on HeLa [4], 5.02; in the test with HEp-2 [5], 4.49; in the test with HEp-2 [6], 4.72; in the test on A549 [7], less than 4.22; in the test on A549 [8], 4.58. Moreover, the negative-log IC50 (pIC50) in the test on MCF7 [9] was 4.34; in the test with MCF7 [10], 4.57; in the test on Vero [11], less than 4.22; with Vero [12], less than 4.22.
